From ChEMBL document CHEMBL1133480, “Rational design, synthesis, and biological activity of benzoxazinones as novel factor Xa inhibitors” (J Med Chem, 2000)

Legend:
Coagulation factor X [1] = molecular target: T1, Coagulation factor X (Homo sapiens, UniProt P00742); assay: In vitro inhibition of coagulation factor Xa.
Summary of the method: (§1)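 Enzyme was preincubated 1 h at room temperature with inhibitor across 14 concentrations (1 nM–100 μM final). A405 was read kinetically over 10 min at 37 °C. Percent inhibition came from the linear progress-curve slopes, typically in duplicate.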

Plasminogen [2] = molecular target: T2, Plasminogen (Homo sapiens, UniProt P00747); assay: Compound was tested for in vitro inhibitory activity against plasmin at 100 uM
Prothrombin [3] = molecular target: T3, Prothrombin (Homo sapiens, UniProt P00734); assay: Inhibition of thrombin at 100 uM
Serine protease 1 [4] = molecular target: T4, Serine protease 1 (Homo sapiens, UniProt P07477); assay: In vitro inhibitory activity against trypsin; summary of the method: as §1
Plasminogen [5] = molecular target: T2, Plasminogen; assay: Inhibition of plasmin at 100 uM
Serine protease 1 [6] = molecular target: T4, Serine protease 1; assay: In vitro inhibitory activity against trypsin at 100 uM
Plasminogen [7] = molecular target: T2, Plasminogen; assay: Compound was tested for in vitro inhibitory activity against plasmin; summary of the method: as §1
Prothrombin [8] = molecular target: T3, Prothrombin; assay: Inhibition of thrombin; summary of the method: as §1
Coagulation factor X [9] = molecular target: T1, Coagulation factor X; assay: Compound was tested for in vitro inhibitory activity against Coagulation factor X at 100 uM

T4 sequence (P07477 whole entry): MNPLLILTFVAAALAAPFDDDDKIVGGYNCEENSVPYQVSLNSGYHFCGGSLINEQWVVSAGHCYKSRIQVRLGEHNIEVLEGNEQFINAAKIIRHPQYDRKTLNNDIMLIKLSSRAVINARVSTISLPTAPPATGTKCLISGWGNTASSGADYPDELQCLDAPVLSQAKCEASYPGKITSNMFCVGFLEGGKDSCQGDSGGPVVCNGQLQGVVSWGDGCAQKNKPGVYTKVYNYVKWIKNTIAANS
T1 sequence (P00742 41-179 limits assumed): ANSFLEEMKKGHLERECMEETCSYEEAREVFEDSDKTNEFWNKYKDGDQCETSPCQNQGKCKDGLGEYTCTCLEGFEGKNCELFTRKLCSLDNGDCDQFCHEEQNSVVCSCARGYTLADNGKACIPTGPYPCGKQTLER
T1 sequence (P00742 235-488 limits assumed): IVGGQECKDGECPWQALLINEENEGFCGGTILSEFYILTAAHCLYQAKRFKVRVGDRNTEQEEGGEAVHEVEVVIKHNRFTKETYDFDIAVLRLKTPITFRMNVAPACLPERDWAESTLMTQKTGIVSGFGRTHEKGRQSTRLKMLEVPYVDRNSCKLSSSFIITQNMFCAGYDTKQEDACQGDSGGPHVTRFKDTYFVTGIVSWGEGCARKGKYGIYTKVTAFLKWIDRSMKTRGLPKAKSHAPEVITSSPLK
T2 sequence (P00747 97-580 limits assumed): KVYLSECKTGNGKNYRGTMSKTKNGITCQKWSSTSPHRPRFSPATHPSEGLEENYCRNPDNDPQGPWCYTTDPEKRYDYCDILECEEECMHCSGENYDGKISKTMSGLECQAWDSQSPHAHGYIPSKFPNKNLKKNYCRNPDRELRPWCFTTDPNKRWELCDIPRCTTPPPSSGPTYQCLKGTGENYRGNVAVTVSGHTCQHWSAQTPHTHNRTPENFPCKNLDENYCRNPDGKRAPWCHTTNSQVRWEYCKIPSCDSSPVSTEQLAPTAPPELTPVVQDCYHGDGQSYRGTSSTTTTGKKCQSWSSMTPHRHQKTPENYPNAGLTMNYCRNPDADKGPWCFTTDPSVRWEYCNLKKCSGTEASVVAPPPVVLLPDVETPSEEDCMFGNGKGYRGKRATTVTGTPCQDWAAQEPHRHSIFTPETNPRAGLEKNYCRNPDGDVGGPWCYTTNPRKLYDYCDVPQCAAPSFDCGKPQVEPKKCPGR
T2 sequence (P00747 581-810 limits assumed): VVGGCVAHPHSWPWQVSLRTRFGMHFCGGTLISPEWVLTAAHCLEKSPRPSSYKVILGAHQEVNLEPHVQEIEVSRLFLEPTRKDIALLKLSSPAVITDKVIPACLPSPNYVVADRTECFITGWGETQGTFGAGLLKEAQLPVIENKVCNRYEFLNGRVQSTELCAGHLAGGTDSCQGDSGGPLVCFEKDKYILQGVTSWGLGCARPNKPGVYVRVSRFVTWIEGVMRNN

N=C(N)c1cccc(C2Oc3ccccc3N(CCCCCN)C2=O)c1 (stereo unspecified)
IC50 (Coagulation factor X [1]): 6.3 µM | inhibition (Plasminogen [2]): 64% | inhibition (Prothrombin [3]): 60% | IC50 (Serine protease 1 [4]): 4.3 µM

CC1CCCC(C)N1CCCCCN1C(=O)C(c2ccc(Cl)c(Cl)c2)Oc2ccccc21 (stereo unspecified)
IC50 (Coagulation factor X [1]): 26 µM | inhibition (Plasminogen [5]): 25% | inhibition (Prothrombin [3]): 47% | inhibition (Serine protease 1 [6]): 14%

Cc1ccc(C2Oc3ccccc3N(CCCCCN3C(C)CCCC3C)C2=O)cc1 (stereo unspecified)
IC50 (Coagulation factor X [1]): 28 µM | inhibition (Plasminogen [5]): 13% | inhibition (Prothrombin [3]): 33% | inhibition (Serine protease 1 [6]): 18%

CC1CCCC(C)N1CCCCN1C(=O)C(c2cccc(C(=N)N)c2)Oc2ccccc21 (stereo unspecified)
IC50 (Coagulation factor X [1]): 0.012 µM | IC50 (Plasminogen [7]): 38 µM | IC50 (Prothrombin [8]): 1.1 µM | IC50 (Serine protease 1 [4]): 0.3 µM

CC1CCCC(C)N1CCCCCN1C(=O)C(c2cccc(C(=N)S)c2)Oc2ccccc21 (stereo unspecified)
inhibition (Plasminogen [5]): 29% | inhibition (Prothrombin [3]): 20% | inhibition (Serine protease 1 [6]): 5.2%

CC1CCC(C)N1CCCCCN1C(=O)C(c2cccc(C(=N)N)c2)Oc2ccccc21 (stereo unspecified)
IC50 (Coagulation factor X [1]): 0.048 µM | inhibition (Plasminogen [2]): 85% | IC50 (Prothrombin [8]): 0.91 µM | IC50 (Serine protease 1 [4]): 0.76 µM

N=C(N)c1cccc(C2Oc3ccccc3N(CCCCCN3CCOCC3)C2=O)c1 (stereo unspecified)
IC50 (Coagulation factor X [1]): 0.24 µM | inhibition (Plasminogen [2]): 70% | IC50 (Prothrombin [8]): 2.2 µM | IC50 (Serine protease 1 [4]): 1.1 µM

CC1CCCC(C)N1CCCCCN1C(=O)C(c2cccc(C(=N)NN3CCOCC3)c2)Oc2ccccc21 (stereo unspecified)
inhibition (Plasminogen [2]): 0% | inhibition (Prothrombin [3]): 15% | inhibition (Serine protease 1 [6]): 58%

CC1CCCC(C)N1CCCCCCN1C(=O)C(c2cccc(C(=N)N)c2)Oc2ccccc21 (stereo unspecified)
IC50 (Coagulation factor X [1]): 0.068 µM | IC50 (Plasminogen [7]): 12 µM | IC50 (Prothrombin [8]): 5.6 µM | IC50 (Serine protease 1 [4]): 2.1 µM

COc1ccc(C2Oc3ccccc3N(CCCCCN3C(C)CCCC3C)C2=O)cc1OC (stereo unspecified)
inhibition (Coagulation factor X [9]): 31% | inhibition (Plasminogen [5]): 0% | inhibition (Prothrombin [3]): 0% | inhibition (Serine protease 1 [6]): 0%

C/N=C(/N)c1cccc(C2Oc3ccccc3N(CCCCCN3C(C)CCCC3C)C2=O)c1 (stereo unspecified)
inhibition (Plasminogen [2]): 32% | inhibition (Prothrombin [3]): 68% | inhibition (Serine protease 1 [6]): 32%

CNC(=N)c1cccc(C2Oc3ccccc3N(CCCCCN3C(C)CCCC3C)C2=O)c1 (stereo unspecified)
IC50 (Coagulation factor X [1]): 2.8 µM

N=C(N)c1cccc(C2Oc3ccccc3N(CCCCCN3CCCCC3)C2=O)c1 (stereo unspecified)
IC50 (Coagulation factor X [1]): 0.053 µM | IC50 (Plasminogen [7]): 21 µM | IC50 (Prothrombin [8]): 3.4 µM | IC50 (Serine protease 1 [4]): 0.99 µM
